# Lmaj promast = reduces viability of Leishmania major promastigotes | inhibition, % at 10 µM | actives 9% (n = 200,000) | resazurin fluorescence viability | AID 1063; in the data active means inhibition above about 50%;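 further: promastigotes grown with compound for 44 hours at 28 °C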
# NALP1 inh = NALP1 inhibition | S. cerevisiae NALP1/ASC/caspase-1 growth, X-gal OD620, 72 h | inhibition, % at 10 µM | actives 0.61% (n = 280,000) | AID 2071; in the data active means inhibition mostly above about 24%, no sharp cut-off; inactive means mostly below about 32%
# NALP3 yeast inh = NALP3 inhibition in yeast; Yeast reconstituted NLRP3/ASC/caspase-1, beta-gal luminescence, 24 h; inhibition, % at 10 µM; actives 0.39% (n = 330,000); AID 2825;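 active means inhibition of 50% or more; inactive means inhibition below 50%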
# Calb FLC = affects C. albicans growth with fluconazole; AID 1979; actives 0.57% (n = 300,000); growth inhibition, % (concentration not given with the values); C. albicans CaCi-2 + fluconazole, Alamar Blue growth, 48 h;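 active means growth inhibition above about 58% in most replicates, limit read from the data, passing the limit was not always enough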;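 further: all wells also contain fluconazole at 8 µg/ml as a sub-toxic cotreatment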
# PolyA inhibitor = inhibitors of polyadenylation in S. cerevisiae; actives 0.02% (n = 300,000); S. cerevisiae SKY197-pL101 polyadenylation reporter, beta-gal luminescence; efflux-impaired pdr1/pdr3 knockout yeast; score 100 = 6 SD above DMSO; activity score, % at 12 µM;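 active means lowest replicate activity score at least 50, where 100 means six control SD above control mean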;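 further: yeast exposed to compound for 9 h at 30 °C; higher score means more reporter readthrough which indicates perturbed polyadenylation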
# T cruzi repl = blocks replication of Trypanosoma cruzi. actives 1.4% (n = 300,000). inhibition, % (no concentration beside the values). T. cruzi beta-gal in NIH3T3, luminescence, 90 h;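 active means mean inhibition across valid replicates above about 55%, limit read from the data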;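 further: signal also drops with host cell toxicity which is not excluded here; higher percent means less beta-gal luminescence so fewer parasites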
#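 Assay system: NIH/3T3 fibroblasts plus reporter T. cruzi. Amount: NIH/3T3 cells, 5,000 per well. Buffer or medium: DMEM, 2% fetal bovine serum. Doses: compound pinned at 50 nL/well, DMSO. Schedule: ≥90 h infection period, 3 h prior cell attachment. Signal: luminescent β-galactosidase signal after 60 min lysis. Read-out: parasite load inhibition, %.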
# A number is an active result; – = inactive; ? = inconclusive; · = no result shown. This excerpt belongs to a sample that is enriched for hits.
SMILES,Lmaj promast,NALP1 inh,NALP3 yeast inh,Calb FLC,PolyA inhibitor,T cruzi repl
CCOC(=O)C1CCN(S(=O)(=O)c2ccc(OC)c(Cl)c2)CC1,–,–,–,–,–,–
O=C(Nc1nnc(-c2ccc(F)cc2)o1)c1cc(Cl)sc1Cl,62,–,–,–,–,–
CCCCNC(=O)c1onc(CSc2ccc(OC)cc2)c1C(=O)O,–,–,–,–,–,–
O=C(N/N=C/c1cc([N+](=O)[O-])ccc1O)C1C2CCCCC21 (configuration not stated),92,–,–,101,–,–
COCCN(C(=O)COC(=O)C1CC1)c1c(N)n(Cc2ccccc2)c(=O)[nH]c1=O,·,·,–,–,–,–
CCOc1ccc(NC(=O)Cn2sc3nc(C)cc(C)c3c2=O)cc1,·,–,–,–,–,–
COc1ccc2nc(N(CCN(C)C)C(=O)c3ccc4c(c3)OCCO4)sc2c1,·,–,–,–,–,64.5
C1CCN(c2nc(N3CCCC3)nc(N3CCNCC3)n2)C1,100,–,·,–,–,–
Cc1nn(-c2ccccc2)c(C)c1NC(=O)COC(=O)/C=C/c1ccccc1,·,·,–,·,–,–
O=C(c1ccc(Cl)cc1)C1CCN(C(=O)NC2CCCCC2)CC1,52,–,–,–,–,–
CCCCC1=CC2=CC(=O)C(C)(OC(=O)CC)C(=O)C2=CN1Cc1ccc2c(c1)OCO2 (configuration not stated),·,–,–,–,–,–
NC(=S)Nc1cccc2[nH]ccc12,–,–,–,–,?,64.0
O=C(CCC(=O)Nc1ccc(F)cc1)N/N=C/c1cc([N+](=O)[O-])ccc1O,–,–,–,–,–,–
CCCCC(=O)Nc1nc(C)c(-c2csc(Nc3cc(OC)ccc3OC)n2)s1,73,–,–,–,–,–
CCN(CCNC(=O)C1CCCN(Cc2nc(-c3ccc(OC)cc3)oc2C)C1)c1ccccc1 (configuration not stated),51,–,–,–,–,62
Cc1cccc(OCC(=O)NCC(=O)N/N=C/c2cc(Br)ccc2OCc2ccccc2)c1,92,–,–,–,–,–
CCc1nn(CC(=O)NCCCN(CC)Cc2ccccc2)c(=O)c2cc3sccc3n12,55.3,–,–,–,–,–
CCOC(=O)N1CCN(C(=O)CNC(=O)c2ccc(Cl)cc2)CC1,·,–,–,–,–,–
O=C(CSc1cccc[n+]1[O-])Nc1cc(S(=O)(=O)N2CCOCC2)ccc1Cl,68,–,–,–,–,–
CCN(CC)S(=O)(=O)c1cccc(C(=O)Nc2cc(C)cc(C)c2)c1,–,–,–,–,–,–
COC(=O)Cc1c(C)c2ccc(OCC(C)=O)c(C)c2oc1=O,–,–,–,–,–,–
COc1ccccc1OCCCCNC(C)(C)C,–,–,–,–,–,–
CCOC(=O)C1CCCN(C2CC(=O)N(c3cccc(C(F)(F)F)c3)C2=O)C1 (configuration not stated),–,59,–,–,–,–
O=C(CNC(=O)c1ccncc1)N/N=C/c1ccc(Br)cc1,·,–,–,–,–,–
CC(C)Cc1ccc(CN2CCCC(NC(=O)CCN3CCCO3)C2)cc1 (configuration not stated),·,–,–,88,–,–
SMILES,Lmaj promast,NALP1 inh,NALP3 yeast inh,Calb FLC,PolyA inhibitor,T cruzi repl
O=C(Cn1ncc2c([nH]c3ccccc32)c1=O)NCC1CCN(Cc2ccc(F)cc2)CC1,·,28.7,–,–,–,–
COc1cccc(Cn2c(NCc3cccnc3)nc3c2c(=O)n(C)c(=O)n3C)c1,–,–,–,–,–,–
COc1ccc(C2(CNC(=O)c3ccccc3)CCCC2)cc1OC,·,–,–,–,–,–
CCOC(=O)NC(=O)CSc1nc(C)cc(C)c1C#N,–,–,–,–,–,–
CCN1CCN(CC(O)COc2ccc(C)c(C)c2)CC1 (configuration not stated),83.6,–,–,–,–,–
O=C(C1CC(=O)N(c2ccccc2)C1)N1CCN(c2ccccc2F)CC1 (configuration not stated),·,–,–,–,–,–
COC(=O)c1sc(N2CCN(c3ccc(Cl)cc3)CC2)nc1N,–,–,–,–,–,–
Cc1ccc(-c2nc(-c3cccnc3)no2)c(C)c1,–,–,–,95,–,–
CCc1ccc(-c2nc(CN3CCC(C(=O)N4CCN(c5ccccn5)CC4)CC3)c(C)o2)cc1,84,–,–,·,·,·
CCCCCc1ccc(S(=O)(=O)NCCc2ccncc2)cc1,78,–,–,–,–,–
O=C1CN(CC(=O)N2CCCCC2)c2ccccc2O1,98,–,–,–,–,–
COc1ccc(N(CC(=O)Nc2cccc(OC)c2)S(=O)(=O)c2c(C)nn(C)c2C)cc1,57,–,–,·,·,·
CCCCC(=O)NC(c1ccccc1Cl)c1ccc2cccnc2c1O (configuration not stated),·,–,–,–,–,–
COc1ccc(C(=O)N(CN2CCCC2=O)c2ccc(C)cc2)cc1,–,–,–,103,–,–
COc1ccc(/C=N/NC(=O)C(C)n2cnc3ccccc3c2=O)cc1OC (configuration not stated),–,–,–,–,–,–
Cc1oc(-c2cccc(Cl)c2)nc1CN1CCC(C(=O)N2CCN(c3ccccn3)CC2)CC1,·,·,–,·,·,·
CCOC(=O)c1cc(-c2ccccc2)n(CCC(=O)O)c1C,–,–,–,–,–,–
CC(=O)c1nc(N2C(=O)CC(Cc3cc(C)cc(C)c3)C2=O)sc1C (configuration not stated),53.6,–,–,–,–,–
CC1CCc2c(nc3ncnn3c2N2CCN(c3ccccc3)CC2)C1 (configuration not stated),52,–,–,–,–,–
CCc1cccc(CC)c1NC(=S)NCc1ccc2c(c1)OCO2,60,–,–,–,–,–
COc1ccc(CNC(=O)C(OC(=O)c2ccco2)c2ccccc2)cc1 (configuration not stated),·,–,–,–,–,–
Cc1ccccc1OCC(=O)Nc1cc(S(=O)(=O)N2CCCCC2)ccc1N1CCN(C)CC1,–,–,–,–,–,58
CCOc1cc(Br)c(Br)c(C=Nc2ccc(NC(C)=O)cc2)c1O,68,–,–,–,–,–
CC(C)CCN1CCN(Cc2ccc(C#CCCO)cc2)CC1CCO (configuration not stated),–,–,–,–,–,–
CN1CCN(CC(O)COc2ccc(Cl)cc2)CC1 (configuration not stated),86.2,–,–,–,–,–
SMILES,Lmaj promast,NALP1 inh,NALP3 yeast inh,Calb FLC,PolyA inhibitor,T cruzi repl
Cn1c(=O)c2c(nc(NCc3cccnc3)n2Cc2cccc(C(F)(F)F)c2)n(C)c1=O,95,–,–,–,–,–
COCCNc1ccc(-c2nn(C)c(=O)c3ccccc23)cc1[N+](=O)[O-],·,·,–,–,–,–
CCN1CCN(C(=S)Nc2ccc(Cl)c(Cl)c2)CC1,83.7,50.8,–,–,–,–
CC1=C(/C=C/C(C)=N\NC(=O)c2ccncc2)C(C)(C)CCC1,81,–,–,–,–,–
CCCC(=O)N1CCN(c2ccc(NC(=O)c3cc4ccccc4o3)cc2Cl)CC1,60,–,–,–,–,–
CCCCN(C)CCC(=O)Nc1ccc(F)c(F)c1,–,–,–,–,–,–
C#CCN1C(=O)S/C(=C/C=C/c2ccc(N(C)C)cc2)C1=O,88,–,·,·,·,·
O=C(O)c1ccc(COc2ccccc2/C=C2\NC(=O)N(Cc3ccccc3F)C2=O)cc1,–,–,–,–,–,–
CCCC(=O)N(c1ccc(C(=O)O)cc1)c1nc(-c2ccccc2)c(C)s1,–,–,–,–,–,–

# Screening results deposited in PubChem by several laboratories.
